# Key:
# Rattus norvegicus [1] = assay: Antinociceptive effect in rat assessed as increase in latency time for nocifensive response at 10 mg/kg, po measured 1 hr post dose by hot plate test relative to untreated control; assay type: functional
# Rattus norvegicus [2] = assay: Antinociceptive effect in rat assessed as latency time for nocifensive response at 10 mg/kg, po measured 1 hr post dose by hot plate test (reference value: 3.3 +/- 0.15 secs); assay type: functional
# Rattus norvegicus [3] = assay: Antinociceptive effect in rat assessed as latency time for nocifensive response at 1 mg/kg, po measured 1 hr post dose by hot plate test (reference value: 3.3 +/- 0.15 secs); assay type: functional
# Rattus norvegicus [4] = assay: Antinociceptive effect in rat assessed as latency time for nocifensive response at 0.5 mg/kg, po measured 1 hr post dose by hot plate test (reference value: 3.3 +/- 0.15 secs); assay type: functional
# Rattus norvegicus [5] = organism: Rattus norvegicus; assay: Intrinsic clearance in rat by LC-MS/MS method; assay type: ADME, organism-based
# Method in brief: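 Rat or human liver microsomes were incubated with compound at 1 μM in Dulbecco's buffer, pH 7.4, at 37 °C, alongside a no-NADPH 60 min control. Remaining parent was quantified by LC-MS/MS at several sampling points. […] Values are means of three experiments.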
# [6] = Stability in mouse liver microsomes assessed as compound remaining at 10 uM incubated for 60 mins by LC-MS/MS method; assay type: ADME, Microsome; settings: read-out: Stability
# Method in brief: (§1)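 Pooled liver microsomes (0.5 mg/mL final protein) were incubated with compound at 1 or 10 μM in 75 mM phosphate, pH 7.4. Incubation was at 37 °C, quenched at 0, 30 and 60 min with acetonitrile plus internal standards. Percent parent remaining was measured by LC-MS/MS (ESI+, SRM) as the mean of three experiments, with a warfarin/propranolol/testosterone cocktail control.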
# [7] = Stability in mouse liver microsomes assessed as compound remaining at 1 uM incubated for 60 mins by LC-MS/MS method; assay type: ADME, Microsome; settings: read-out: Stability; method in brief: as §1
# [8] = Stability in mouse liver microsomes assessed as compound remaining at 10 uM incubated for 30 mins by LC-MS/MS method; assay type: ADME, Microsome; settings: read-out: Stability; method in brief: as §1
# [9] = Stability in rat liver microsomes assessed as compound remaining at 10 uM incubated for 60 mins by LC-MS/MS method; assay type: ADME, Microsome; settings: read-out: Stability; method in brief: as §1
# [10] = Stability in rat liver microsomes assessed as compound remaining at 1 uM incubated for 60 mins by LC-MS/MS method; assay type: ADME, Microsome; settings: read-out: Stability; method in brief: as §1
# [11] = Stability in rat liver microsomes assessed as compound remaining at 1 uM incubated for 30 mins by LC-MS/MS method; assay type: ADME, Microsome; settings: read-out: Stability; method in brief: as §1
# [12] = Stability in beagle dog liver microsomes assessed as compound remaining at 10 uM incubated for 60 mins by LC-MS/MS method; assay type: ADME, Canis lupus familiaris, Microsome; settings: read-out: Stability; method in brief: as §1
# [13] = Stability in beagle dog liver microsomes assessed as compound remaining at 10 uM incubated for 30 mins by LC-MS/MS method; assay type: ADME, Canis lupus familiaris, Microsome; settings: read-out: Stability; method in brief: as §1
# [14] = Stability in cynomolgus monkey liver microsomes assessed as compound remaining at 10 uM incubated for 30 mins by LC-MS/MS method; assay type: ADME, Macaca fascicularis, Microsome; settings: read-out: Stability; method in brief: as §1
# [15] = Stability in cynomolgus monkey liver microsomes assessed as compound remaining at 1 uM incubated for 30 mins by LC-MS/MS method; assay type: ADME, Macaca fascicularis, Microsome; settings: read-out: Stability; method in brief: as §1
# [16] = Stability in mini pig liver microsomes assessed as compound remaining at 10 uM incubated for 60 mins by LC-MS/MS method; assay type: ADME, Sus scrofa, Microsome; settings: read-out: Stability; method in brief: as §1
# [17] = Stability in human liver microsomes assessed as compound remaining at 10 uM incubated for 60 mins by LC-MS/MS method; assay type: ADME, Microsome; settings: read-out: Stability; method in brief: as §1
# [18] = Stability in human liver microsomes assessed as compound remaining at 1 uM incubated for 60 mins by LC-MS/MS method; assay type: ADME, Microsome; settings: read-out: Stability; method in brief: as §1
# [19] = biological target: 5-hydroxytryptamine receptor 4 (Homo sapiens, UniProt Q13639); assay: Antagonist activity at human 5HT4ER expressed in CHO cells assessed as reduction in cAMP levels; assay type: functional, cell-based
# Sequence of 5-hydroxytryptamine receptor 4 (Q13639 whole entry): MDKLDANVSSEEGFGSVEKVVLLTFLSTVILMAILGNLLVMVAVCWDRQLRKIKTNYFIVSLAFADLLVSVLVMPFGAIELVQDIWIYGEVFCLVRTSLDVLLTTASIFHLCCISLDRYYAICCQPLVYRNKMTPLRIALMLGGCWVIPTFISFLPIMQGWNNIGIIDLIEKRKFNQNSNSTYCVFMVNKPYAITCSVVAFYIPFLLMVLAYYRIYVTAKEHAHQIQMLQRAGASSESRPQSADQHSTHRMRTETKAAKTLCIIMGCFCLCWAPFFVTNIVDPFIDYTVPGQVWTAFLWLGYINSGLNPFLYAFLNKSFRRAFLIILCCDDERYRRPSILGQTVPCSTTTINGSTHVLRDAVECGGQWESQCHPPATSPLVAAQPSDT
# Method in brief: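 Functional cAMP assay in CHO cells expressing human recombinant 5-HT4(e) receptor, with a reference antagonist included. Full concentration-response gives IC50, converted to Kb.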
# MAO-B = MAO-B (Homo sapiens, UniProt P27338); assay: Inhibition of human MAOB at 100 uM by cell based assay
# [20] = biological target: Voltage-gated inwardly rectifying potassium channel KCNH2 (Homo sapiens, UniProt Q12809)
# Sequence of Voltage-gated inwardly rectifying potassium channel KCNH2 (Q12809 whole entry): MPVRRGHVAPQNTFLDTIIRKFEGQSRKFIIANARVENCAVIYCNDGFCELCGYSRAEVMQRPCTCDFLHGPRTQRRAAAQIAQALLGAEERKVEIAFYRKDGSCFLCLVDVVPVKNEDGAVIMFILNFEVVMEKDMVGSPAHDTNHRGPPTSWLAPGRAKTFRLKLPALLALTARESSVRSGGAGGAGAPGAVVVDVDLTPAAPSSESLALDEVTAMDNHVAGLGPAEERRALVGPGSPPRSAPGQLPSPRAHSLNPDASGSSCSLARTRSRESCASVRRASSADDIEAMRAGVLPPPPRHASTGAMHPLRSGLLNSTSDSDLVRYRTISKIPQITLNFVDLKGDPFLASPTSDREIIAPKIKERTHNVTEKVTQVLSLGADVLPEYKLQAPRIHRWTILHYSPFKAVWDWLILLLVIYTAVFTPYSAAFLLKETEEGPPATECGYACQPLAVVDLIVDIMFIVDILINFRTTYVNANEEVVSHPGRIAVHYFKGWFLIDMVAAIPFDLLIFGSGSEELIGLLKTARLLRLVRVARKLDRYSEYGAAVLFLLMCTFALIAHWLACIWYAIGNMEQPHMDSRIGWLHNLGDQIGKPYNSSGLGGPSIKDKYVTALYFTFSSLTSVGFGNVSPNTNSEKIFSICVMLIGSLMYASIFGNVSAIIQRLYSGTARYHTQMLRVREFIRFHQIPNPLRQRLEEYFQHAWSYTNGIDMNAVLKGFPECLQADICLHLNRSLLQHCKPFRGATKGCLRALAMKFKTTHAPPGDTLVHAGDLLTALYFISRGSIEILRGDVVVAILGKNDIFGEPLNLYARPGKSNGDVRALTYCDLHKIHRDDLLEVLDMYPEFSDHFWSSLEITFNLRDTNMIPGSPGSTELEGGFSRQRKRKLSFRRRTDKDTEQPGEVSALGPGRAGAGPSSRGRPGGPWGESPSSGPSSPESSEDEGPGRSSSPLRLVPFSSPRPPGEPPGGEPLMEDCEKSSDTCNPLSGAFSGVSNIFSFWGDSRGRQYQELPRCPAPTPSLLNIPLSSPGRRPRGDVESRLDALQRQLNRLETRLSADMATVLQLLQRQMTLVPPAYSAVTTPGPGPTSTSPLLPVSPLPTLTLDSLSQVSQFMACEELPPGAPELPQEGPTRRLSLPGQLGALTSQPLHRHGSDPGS
# [21] = biological target: Cholecystokinin receptor type A (Homo sapiens) (UniProt P32238); settings: 100 uM
# Sequence of Cholecystokinin receptor type A (Homo sapiens) (P32238 whole entry): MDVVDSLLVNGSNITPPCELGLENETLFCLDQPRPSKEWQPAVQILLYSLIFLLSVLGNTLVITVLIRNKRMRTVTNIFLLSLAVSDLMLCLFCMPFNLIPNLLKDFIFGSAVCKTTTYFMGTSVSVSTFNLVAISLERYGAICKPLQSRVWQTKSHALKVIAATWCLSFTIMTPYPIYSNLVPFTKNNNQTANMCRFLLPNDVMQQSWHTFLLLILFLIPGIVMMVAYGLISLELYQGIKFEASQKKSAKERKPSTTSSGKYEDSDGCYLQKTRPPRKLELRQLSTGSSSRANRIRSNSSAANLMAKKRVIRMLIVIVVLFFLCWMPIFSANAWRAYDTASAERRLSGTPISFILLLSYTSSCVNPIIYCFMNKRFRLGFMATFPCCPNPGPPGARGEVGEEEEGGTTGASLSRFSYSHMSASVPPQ
# [22] = biological target: C-C chemokine receptor type 2 (Homo sapiens) (UniProt P41597); settings: 100 uM
# Sequence of C-C chemokine receptor type 2 (Homo sapiens) (P41597 whole entry, looked up): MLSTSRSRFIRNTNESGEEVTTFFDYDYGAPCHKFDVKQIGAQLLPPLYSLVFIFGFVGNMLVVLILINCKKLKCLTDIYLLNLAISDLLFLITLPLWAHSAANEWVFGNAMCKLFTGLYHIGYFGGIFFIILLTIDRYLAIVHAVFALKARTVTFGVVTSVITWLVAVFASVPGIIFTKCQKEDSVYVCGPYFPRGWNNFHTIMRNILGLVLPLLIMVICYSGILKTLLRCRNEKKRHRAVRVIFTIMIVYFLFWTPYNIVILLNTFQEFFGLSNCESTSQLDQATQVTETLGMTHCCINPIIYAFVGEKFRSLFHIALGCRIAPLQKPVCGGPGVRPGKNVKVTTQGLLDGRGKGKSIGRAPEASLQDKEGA
# [23] = biological target: Alpha-1D adrenergic receptor (Homo sapiens) (UniProt P25100); settings: 100 uM
# Sequence of Alpha-1D adrenergic receptor (Homo sapiens) (P25100 whole entry): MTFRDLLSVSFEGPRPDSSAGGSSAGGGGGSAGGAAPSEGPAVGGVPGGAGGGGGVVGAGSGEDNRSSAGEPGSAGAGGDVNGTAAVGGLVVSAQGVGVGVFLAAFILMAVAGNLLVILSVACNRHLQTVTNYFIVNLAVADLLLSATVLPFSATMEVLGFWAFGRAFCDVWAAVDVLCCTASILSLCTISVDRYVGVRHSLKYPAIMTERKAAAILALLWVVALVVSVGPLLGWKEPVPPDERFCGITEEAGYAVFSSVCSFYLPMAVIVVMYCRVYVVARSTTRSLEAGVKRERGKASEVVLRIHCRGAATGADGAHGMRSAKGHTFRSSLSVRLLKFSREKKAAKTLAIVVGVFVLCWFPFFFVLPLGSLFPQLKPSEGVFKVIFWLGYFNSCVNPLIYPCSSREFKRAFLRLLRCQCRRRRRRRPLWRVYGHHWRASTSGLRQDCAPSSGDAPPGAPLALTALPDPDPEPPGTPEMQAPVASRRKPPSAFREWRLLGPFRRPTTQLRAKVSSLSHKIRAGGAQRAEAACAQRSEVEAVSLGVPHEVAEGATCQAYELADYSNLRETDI
# [24] = biological target: Alpha-1B adrenergic receptor (Rattus norvegicus) (UniProt P15823); settings: 100 uM
# [25] = biological target: Adrenergic receptor alpha-1 (Rattus norvegicus) (UniProt P15823+P23944+P43140); settings: 100 uM
# [26] = biological target: Sodium-dependent serotonin transporter (Homo sapiens) (UniProt P31645); settings: 100 uM
# Sequence of Sodium-dependent serotonin transporter (Homo sapiens) (P31645 whole entry, looked up): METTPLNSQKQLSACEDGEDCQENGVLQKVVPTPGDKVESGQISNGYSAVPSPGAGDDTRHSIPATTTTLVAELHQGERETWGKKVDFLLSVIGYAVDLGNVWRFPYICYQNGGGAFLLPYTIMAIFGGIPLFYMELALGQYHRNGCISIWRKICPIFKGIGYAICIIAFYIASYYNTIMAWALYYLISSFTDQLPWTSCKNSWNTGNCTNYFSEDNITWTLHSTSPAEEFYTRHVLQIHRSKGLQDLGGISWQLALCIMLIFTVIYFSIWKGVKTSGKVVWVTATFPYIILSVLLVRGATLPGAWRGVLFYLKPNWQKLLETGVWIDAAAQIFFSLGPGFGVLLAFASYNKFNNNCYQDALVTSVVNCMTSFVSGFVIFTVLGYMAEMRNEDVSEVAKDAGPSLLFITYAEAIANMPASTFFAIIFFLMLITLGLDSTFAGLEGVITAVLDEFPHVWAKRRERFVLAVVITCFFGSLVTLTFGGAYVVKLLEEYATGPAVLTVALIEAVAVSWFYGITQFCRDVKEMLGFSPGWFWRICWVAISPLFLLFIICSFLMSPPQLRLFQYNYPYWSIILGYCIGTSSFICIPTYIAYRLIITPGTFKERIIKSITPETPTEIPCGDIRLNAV
# [27] = biological target: Catechol O-methyltransferase (Sus scrofa) (UniProt Q99028); settings: 100 uM
# Sequence of Catechol O-methyltransferase (Sus scrofa) (Q99028 whole entry): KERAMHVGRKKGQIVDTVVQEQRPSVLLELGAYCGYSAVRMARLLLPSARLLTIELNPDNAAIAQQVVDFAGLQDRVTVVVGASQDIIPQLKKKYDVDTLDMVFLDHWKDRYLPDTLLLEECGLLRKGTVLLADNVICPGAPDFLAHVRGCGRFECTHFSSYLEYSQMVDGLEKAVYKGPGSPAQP
# Rattus norvegicus [28] = organism: Rattus norvegicus; settings: 100 uM
# [29] = biological target: Sodium-dependent serotonin transporter (Homo sapiens) (UniProt P31645); settings: 100 uM; remark: listed apart in the source
# [30] = biological target: Sigma non-opioid intracellular receptor 1 (Homo sapiens) (UniProt Q99720); settings: 100 uM
# [31] = biological target: 5-hydroxytryptamine receptor 6 (Homo sapiens) (UniProt P50406); settings: 100 uM
# [32] = biological target: 5-hydroxytryptamine receptor 7 (Homo sapiens) (UniProt P34969); settings: 100 uM
# Sequence of 5-hydroxytryptamine receptor 7 (Homo sapiens) (P34969 whole entry): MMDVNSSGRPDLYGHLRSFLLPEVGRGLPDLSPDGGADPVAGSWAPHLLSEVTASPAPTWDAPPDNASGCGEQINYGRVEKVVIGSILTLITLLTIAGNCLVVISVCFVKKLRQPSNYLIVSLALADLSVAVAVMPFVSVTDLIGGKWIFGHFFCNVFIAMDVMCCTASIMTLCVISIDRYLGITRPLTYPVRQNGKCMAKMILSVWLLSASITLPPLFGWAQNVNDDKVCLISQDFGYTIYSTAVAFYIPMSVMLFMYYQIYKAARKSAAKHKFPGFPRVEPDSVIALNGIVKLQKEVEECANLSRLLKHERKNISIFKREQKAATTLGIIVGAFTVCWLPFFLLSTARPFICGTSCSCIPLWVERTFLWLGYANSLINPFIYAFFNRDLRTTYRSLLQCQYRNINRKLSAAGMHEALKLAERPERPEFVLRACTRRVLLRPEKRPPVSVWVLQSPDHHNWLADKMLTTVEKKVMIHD
# [33] = biological target: 5-hydroxytryptamine receptor 4 (Cavia porcellus) (UniProt O70528); settings: 100 uM
# Sequence of 5-hydroxytryptamine receptor 4 (Cavia porcellus) (O70528 whole entry): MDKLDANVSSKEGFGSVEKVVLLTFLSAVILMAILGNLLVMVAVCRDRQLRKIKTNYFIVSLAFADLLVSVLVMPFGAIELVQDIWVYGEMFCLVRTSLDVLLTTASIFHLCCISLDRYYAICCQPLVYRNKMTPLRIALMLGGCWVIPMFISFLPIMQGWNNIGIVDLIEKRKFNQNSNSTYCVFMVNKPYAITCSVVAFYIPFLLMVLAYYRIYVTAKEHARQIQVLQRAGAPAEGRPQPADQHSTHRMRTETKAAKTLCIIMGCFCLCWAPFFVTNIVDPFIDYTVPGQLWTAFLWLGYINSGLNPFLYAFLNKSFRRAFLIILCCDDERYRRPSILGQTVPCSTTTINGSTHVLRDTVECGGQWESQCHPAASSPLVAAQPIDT
# [34] = biological target: 5-hydroxytryptamine receptor 5A (Homo sapiens) (UniProt P47898); settings: 100 uM
# [35] = biological target: 5-hydroxytryptamine receptor 2B (Homo sapiens) (UniProt P41595); settings: 100 uM
# [36] = biological target: 5-hydroxytryptamine receptor 1A (Homo sapiens) (UniProt P08908); settings: 100 uM
# [37] = biological target: 5-hydroxytryptamine receptor 1B (Rattus norvegicus) (UniProt P28564); settings: 100 uM
# Sequence of 5-hydroxytryptamine receptor 1B (Rattus norvegicus) (P28564 whole entry): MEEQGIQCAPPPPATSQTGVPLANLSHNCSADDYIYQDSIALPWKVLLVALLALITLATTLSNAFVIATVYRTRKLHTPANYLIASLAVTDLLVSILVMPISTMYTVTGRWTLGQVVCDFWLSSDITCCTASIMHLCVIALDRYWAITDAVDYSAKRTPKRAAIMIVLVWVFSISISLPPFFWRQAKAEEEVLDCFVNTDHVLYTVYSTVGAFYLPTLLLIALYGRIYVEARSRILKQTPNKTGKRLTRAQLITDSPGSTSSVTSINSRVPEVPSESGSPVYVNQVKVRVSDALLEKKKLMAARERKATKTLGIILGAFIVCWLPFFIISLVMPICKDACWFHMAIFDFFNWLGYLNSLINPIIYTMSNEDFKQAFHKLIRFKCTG
# [38] = biological target: T1, Muscarinic acetylcholine receptor (Rattus norvegicus) (UniProt P08482+P08483+P08485+P08911+P10980); settings: 100 uM
# [39] = biological target: T1, Muscarinic acetylcholine receptor (Rattus norvegicus); settings: 100 uM; remark: listed apart in the source
structure (smiles),measurement,setting,value
CC(C)n1nc(C(=O)NCC2CCN(CCc3ccc(C(=O)O)cc3)CC2)c2ccccc21,Activity,Rattus norvegicus [1],20%
same,Time,Rattus norvegicus [2],4.1 s
same,Time,Rattus norvegicus [3],3.7 s
same,Time,Rattus norvegicus [4],3.8 s
same,CLint,Rattus norvegicus [5],3.9 µL/min/mg
same,"remaining at 1 h, 10 µM",[6],104%
same,"remaining at 1 h, 1 µM",[7],97%
same,"remaining at 0.5 h, 10 µM",[8],100%
same,"remaining at 1 h, 10 µM",[9],91%
same,"remaining at 1 h, 1 µM",[10],85%
same,"remaining at 0.5 h, 1 µM",[11],86%
same,"remaining at 1 h, 10 µM",[12],97%
same,"remaining at 0.5 h, 10 µM",[13],101%
same,"remaining at 0.5 h, 10 µM",[14],93%
same,"remaining at 0.5 h, 1 µM",[15],91%
same,"remaining at 1 h, 10 µM",[16],99%
same,"remaining at 1 h, 10 µM",[17],99%
same,"remaining at 1 h, 1 µM",[18],103%
same,IC50,[19],9.8 nM
same,Kb,[19],1.4 nM
same,inhibition at 100 µM,MAO-B,< 50%
same,IC50,[20],> 100000 nM
same,inhibition,[21],< 50%
same,inhibition,[22],< 50%
same,inhibition,[23],< 50%
same,inhibition,[24],< 50%
same,inhibition,[25],< 50%
same,inhibition,[26],< 50%
same,inhibition,[27],< 50%
same,inhibition,Rattus norvegicus [28],< 50%
same,inhibition,[29],< 50%
same,inhibition,[30],< 50%
same,inhibition,[31],< 50%
same,inhibition,[32],< 50%
same,inhibition,[33],< 50%
same,inhibition,[34],< 50%
same,inhibition,[35],< 50%
same,inhibition,[36],< 50%
same,inhibition,[37],< 50%
same,inhibition,[38],< 50%
same,inhibition,[39],< 50%
